Laboratory results taken from ChEMBL document CHEMBL1781903, “Antiprotozoal activity of chloroquinoline based chalcones” (Eur J Med Chem, 2011).
The source made the active and inactive calls. The calls are words filed in the database; no cut-off is given here.

Legend:
MCF7 [1] = test: Cytotoxicity against human MCF7 cells after 48 hrs by MTT assay; format: cell-based; conditions: MCF7, 48 h
Procedure, shortened: (§1)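 MCF-7 cells grown in DMEM with 10% FCS and penicillin/streptomycin, seeded at 1.2×10^4 cells/well and grown 48 h before treatment. Stocks prepared in 20% (v/v) DMSO and diluted in medium. After 48 h at 37 °C, MTT (5 mg/mL) added for 4 h, formazan dissolved in DMSO, A570 read with 655 nm reference. Viability relative to untreated cells; triplicate.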

Plasmodium falciparum [2] = test: Antimicrobial activity against chloroquine-sensitive Plasmodium falciparum 3D7 assessed as inhibition of [3H] hypoxanthine incorporation after 24 hrs by scintillation counting; format: functional, organism-based
Procedure, shortened: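 Synchronized ring-stage 3D7 culture at 0.5% parasitemia and 1% haematocrit in supplemented RPMI-1640, exposed to serially diluted DMSO stocks for 24 h. [3H]-hypoxanthine added at 0.5 µCi/well for a further 24 h, then DNA harvested onto filter mats and counted by β-scintillation. IC50 from log sigmoid dose-response curves. At least triplicate; chloroquine and quinine as references.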

[3] = Inhibition of beta-haematin formation at 100 uM after 24 hrs by microtiter plate assay; format: functional
Plasmodium falciparum [4] = test: Inhibition of Plasmodium falciparum falcipain
[5] = Toxicity in human RBC assessed as hemolysis at 100 uM after 48 hrs; format: cell-based, Erythrocyte; conditions: red blood cells (RBC), read-out: Activity
Procedure, shortened: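 Fresh human red blood cells at 1% haematocrit in culture medium, incubated 48 h with compound at 100 μM, absorbance read at 412 nm. % haemolysis calculated against 0.5% Triton X100 as the 100% control. At least triplicate, mean ± s.d.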

Entamoeba histolytica [6] = test: […] activity against Entamoeba histolytica HM-1:IMSS trophozoites after 72 hrs by microdilution method; format: functional, organism-based
Procedure, shortened: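 E. histolytica trophozoites in TYIS-33 medium; DMSO stocks (1 mg/mL) twofold serially diluted, 1.7×10^4 amoebae/well, nitrogen-gassed, 37 °C for 72 h. Methanol-fixed, eosin-stained, dye released in 0.1 N NaOH, OD 490 nm. Triplicate per concentration, repeated thrice. % inhibition vs log concentration, IC50 from linear regression; metronidazole as reference.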

[7] = Inhibition of beta-haematin formation after 24 hrs by microtiter plate assay; format: functional
Procedure, shortened: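 Compound mixed with haemin (1 mg/mL in DMSO), water and 0.5 M acetate buffer at pH 4.7, then incubated 24 h. Unreacted haemin removed by three DMSO washes with centrifugation at 1500 g. β-haematin dissolved in 2 M NaOH, diluted twofold, absorbance read at 405 nm. IC50 taken from the data. Chloroquine and quinine as positive controls; at least triplicate.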

Plasmodium falciparum [8] = test: Inhibition of Plasmodium falciparum cysteine protease
[9] = system: Radical scavenging activity; test: Antioxidant activity assessed as DPPH radical scavenging activity at 80 uM after 30 mins; format: functional
Procedure, shortened: (§2)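 Compounds added to DPPH• in methanol, kept in the dark at room temperature for 30 min, absorbance read at 540 nm. Scavenging given as % decrease in absorbance relative to a drug-free DPPH• control, with a MeOH/DMSO background control. Ascorbic acid as comparator; triplicate.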

Plasmodium falciparum [10] = test: Antimicrobial activity against chloroquine-sensitive Plasmodium falciparum 3D7 assessed as inhibition of [3H] hypoxanthine incorporation at 100 uM after 24 hrs by scintillation counting; format: functional
Entamoeba histolytica [11] = test: Ratio of metronidazole IC50 to compound IC50 for Entamoeba histolytica HM-1:IMSS trophozoites; format: functional
[12] = system: Radical scavenging activity; test: Antioxidant activity assessed as DPPH radical scavenging activity after 30 mins; format: functional; procedure, shortened: as §2
Plasmodium falciparum [13] = test: Antimicrobial activity against chloroquine-resistant Plasmodium falciparum FCB1; format: functional, organism-based; conditions: FcB1/Columbia
[14] = Cytotoxicity against human MCF7 cells assessed as cell growth inhibition at 100 uM after 48 hrs by MTT assay; format: cell-based; conditions: read-out: GI; procedure, shortened: as §1
MCF7 [15] = test: Cytotoxicity against human MCF7 cells assessed as cell growth inhibition after 48 hrs by MTT assay; format: cell-based; conditions: mcf7, 48 h; procedure, shortened: as §1
[16] = Cytotoxicity against human MCF7 cells assessed as cell growth inhibition at 50 uM after 48 hrs by MTT assay; format: cell-based; conditions: read-out: GI; procedure, shortened: as §1

Row | Compound | IC50 (MCF7 [1]) | IC50 (Plasmodium falciparum [2]) | inhibition [3] | inhibition (Plasmodium falciparum [4]) | hemolysis at 48 h, 100 µM [5] | IC50 (Entamoeba histolytica [6]) | IC50 [7] | inhibition (Plasmodium falciparum [8]) | Activity [9] | inhibition at 100 µM (Plasmodium falciparum [10]) | Ratio IC50 (Entamoeba histolytica [11]) | IC50 [12] | IC50 (Plasmodium falciparum [13]) | inhibition at 48 h, 100 µM [14] | Activity (MCF7 [15]) | inhibition at 48 h, 50 µM [16]
1 | Cc1ccc2nc(Cl)c(/C=C/C(=O)c3cccc(Br)c3)cc2c1 | > 100 µM | 50.1 µM | 14.9% | inactive | 1.68% | 1.03 µM | > 100 µM | inactive |  |  |  |  |  |  |  | 
2 | Cc1ncc([N+](=O)[O-])n1CCO [METRONIDAZOLE] | > 100 µM |  |  |  |  | 1.46 µM |  |  |  |  |  |  |  |  |  | 
3 | C/C(=C\c1cc2ccccc2nc1Cl)C(=O)c1cccc(Br)c1 |  | > 100 µM | 9.35% | inactive | 2.17% | 3.65 µM | > 100 µM | inactive | 1.43% | 34.3% |  |  |  |  |  | 
4 | O=C(/C=C/c1cc2ccccc2nc1Cl)c1cccc(Br)c1 |  | > 100 µM | 16% | inactive | 1.38% | 3.45 µM | > 100 µM | inactive |  | 61.2% |  |  |  |  |  | 
5 | C/C(=C\c1cc2ccc(C)cc2nc1Cl)C(=O)c1cccc(Br)c1 | > 100 µM | 47.1 µM | 10.5% | inactive | 1.04% | 0.09 µM | > 100 µM | inactive | 2.27% |  | 16 |  |  |  |  | 
6 | O=C1O[C@H]([C@@H](O)CO)C(O)=C1O [ASCORBIC ACID] |  |  |  |  |  |  |  |  |  |  |  | 20.1 µM |  |  |  | 
7 | O=C(/C=C/c1cc2ccccc2nc1Cl)c1ccc(Cl)cc1 | > 100 µM | 39.2 µM | 19.5% | inactive | 1.74% | 0.05 µM | > 100 µM | inactive | 3.69% |  | 29.2 |  | > 200 µM |  |  | 
8 | Cc1ccc2cc(/C=C/C(=O)c3ccc(Cl)cc3)c(Cl)nc2c1 |  |  |  | inactive |  | 6.91 µM |  | inactive |  |  |  |  | > 200 µM |  |  | 
9 | Cc1ccc2cc(/C=C/C(=O)c3ccccn3)c(Cl)nc2c1 | 75.7 µM | 31.3 µM | 15% | inactive | 0.47% | 0.05 µM | > 100 µM | inactive |  |  | 29.2 |  |  | 66% | Dose-dependent effect | 36%
10 | Cc1ccc2nc(Cl)c(/C=C/C(=O)c3ccc(Br)cc3)cc2c1 |  | 74.8 µM | 55.4% | inactive | 1.4% | 4.09 µM | > 100 µM | inactive |  |  |  |  |  |  |  | 
11 | O=C(/C=C/c1cc2ccccc2nc1Cl)c1ccc(Br)cc1 |  | 44.6 µM | 13.6% | inactive | 2.2% | 3.38 µM | > 100 µM | inactive |  |  |  |  |  |  |  | 
12 | C/C(=C\c1cc2cc(C)ccc2nc1Cl)C(=O)c1cccc(Br)c1 |  | > 100 µM | 13.3% | inactive | 1.53% | 2.79 µM | > 100 µM | inactive |  | 51.1% |  |  |  |  |  | 
13 | C/C(=C\c1cc2ccc(C)cc2nc1Cl)C(=O)c1cccc(Cl)c1 |  | 50.4 µM | 5.64% | inactive | 1.44% | 7.03 µM | > 100 µM | inactive | 0.78% |  |  |  |  |  |  | 
14 | Cc1ccc2cc(/C=C/C(=O)c3cccc(Br)c3)c(Cl)nc2c1 |  | 59.7 µM | 27.5% | inactive | 1.09% | 7.53 µM | > 100 µM | inactive |  |  |  |  |  |  |  | 
15 | C=C[C@H]1CN2CC[C@H]1C[C@H]2[C@H](O)c1ccnc2ccc(OC)cc12 [QUININE] |  | 0.14 µM |  |  |  |  | 65.8 µM |  | 2.65% |  |  |  |  |  |  | 
16 | C/C(=C\c1cc2cc(C)ccc2nc1Cl)C(=O)c1cccc(Cl)c1 | > 100 µM | > 100 µM | 14.4% | inactive | 1.24% | 0.06 µM | > 100 µM | inactive |  | 8.74% |  |  |  |  |  | 
17 | Cc1ccc2nc(Cl)c(/C=C/C(=O)c3ccccn3)cc2c1 |  | 31.5 µM | 11.5% | inactive | 1.55% | 1.45 µM | > 100 µM | inactive |  |  |  |  |  |  |  | 
18 | O=C(/C=C/c1cc2ccccc2nc1Cl)c1ccccn1 |  | 32 µM | 12.3% | inactive | 1.1% | 5.3 µM | > 100 µM | inactive |  |  |  |  |  |  |  | 
19 | CCN(CC)CCCC(C)Nc1ccnc2cc(Cl)ccc12 (configuration not stated) [CHLOROQUINE] |  |  |  |  | 0.72% |  | 25 µM |  | 4.06% |  |  |  |  |  |  | 
20 | C=C[C@H]1C[N@@]2CC[C@H]1C[C@H]2[C@H](O)c1ccnc2ccc(OC)cc12 [QUININE] |  |  |  |  | 1.22% |  |  |  |  |  |  |  |  |  |  | 
